Active and inactive are the calls of the source. The rule behind the calls is not given here.
How the values were obtained:
[1] = molecular target: T1, Fatty acid-binding protein, adipocyte (Homo sapiens, UniProt P15090); test: Displacement of 1,8-ANS from FABP4 (unknown origin) at 25 uM incubated for 3 mins by fluorescence based analysis relative to control
How it was run: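 Single-concentration percent inhibition in the 1,8-ANS displacement assay with FABP4. Compound incubated with protein and probe in phosphate buffer for 3 min at room temperature; fluorescence read at ex 370/em 470 nm.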
Target sequence in this assay (P15090 2-132 limits assumed): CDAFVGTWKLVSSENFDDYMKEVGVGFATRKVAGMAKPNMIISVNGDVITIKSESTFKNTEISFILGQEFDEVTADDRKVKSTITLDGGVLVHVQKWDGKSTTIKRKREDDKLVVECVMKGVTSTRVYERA

[2] = molecular target: T1, Fatty acid-binding protein, adipocyte; test: Displacement of 1,8-ANS from FABP4 (unknown origin) incubated for 3 mins by fluorescence based analysis
How it was run: (§1)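 1,8-ANS displacement using purified recombinant FABP3, FABP4 or FABP5. Compound incubated with protein and 1,8-ANS in phosphate buffer for 3 min at room temperature. Fluorescence read at ex 370/em 470 nm. IC50 by nonlinear regression, mean ± SD of three independent experiments.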
Target sequence in this assay (P15090 whole entry): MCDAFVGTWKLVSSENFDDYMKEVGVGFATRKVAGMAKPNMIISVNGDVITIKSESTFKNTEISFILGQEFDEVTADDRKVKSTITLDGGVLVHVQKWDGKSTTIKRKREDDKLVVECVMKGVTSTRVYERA

[3] = molecular target: Fatty acid-binding protein 5 (Homo sapiens, UniProt Q01469); test: Displacement of 1,8-ANS from FABP5 (unknown origin) incubated for 3 mins by fluorescence based analysis
Fatty acid-binding protein 5, sequence (Q01469 whole entry): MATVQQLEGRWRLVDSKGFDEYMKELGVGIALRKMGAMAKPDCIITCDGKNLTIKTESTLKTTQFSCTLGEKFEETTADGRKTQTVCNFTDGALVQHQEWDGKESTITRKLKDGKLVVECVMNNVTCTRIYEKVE

[4] = Metabolic stability in mouse liver microsomes assessed as half life at 0.1 uM preincubated for 10 mins followed by NADPH addition and measured for 60 mins by LC-MS/MS analysis; assay type: ADME, Microsome; conditions: time 70 min
How it was run: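 Mouse liver microsomes 0.33 mg/mL in 0.1 M Tris pH 7.4 with 5 mM MgCl₂, 0.01% DMSO and 0.005% BSA. Compound final […]. Preincubated 10 min at 37 °C; reaction started with 1 mM NADPH. Samples at 0, 7, 17, 30 and 60 min quenched with cold methanol, then analysed by LC-MS/MS.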

3T3-L1 [5] = test: Anti-lipolytic activity in mouse 3T3-L1 cells assessed as inhibition of forskolin-stimulated glycerol release at 80 uM preincubated for 24 hrs followed by forskolin stimulation for 1 hr; assay type: functional, cell-based; conditions: time 25.0 hrs
3T3-L1 [6] = test: Cytotoxicity against mouse 3T3-L1 cells assessed as reduction in cell viability at 100 uM incubated for 24 hrs by CCK8 assay; assay type: cell-based; conditions: 3t3-l1, 24 h
[7] = molecular target: Fatty acid-binding protein, heart (Homo sapiens, UniProt P05413); test: Displacement of 1,8-ANS from FABP3 (unknown origin) incubated for 3 mins by fluorescence based analysis; how it was run: as §1
Fatty acid-binding protein, heart, sequence (P05413 whole entry): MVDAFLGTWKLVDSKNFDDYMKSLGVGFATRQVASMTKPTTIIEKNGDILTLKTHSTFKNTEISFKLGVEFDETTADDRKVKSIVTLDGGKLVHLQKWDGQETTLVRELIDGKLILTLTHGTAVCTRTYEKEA

Homo sapiens [8] = organism: Homo sapiens; test: Selectivity ratio of IC50 for FABP3 (unknown origin) to IC50 for FABP4 (unknown origin); how it was run: as §1
Homo sapiens [9] = organism: Homo sapiens; test: Selectivity ratio of IC50 for FABP3 (unknown origin) to IC50 for FABP5 (unknown origin); how it was run: as §1

Row | Structure (SMILES) | inhibition [1] [%] | IC50 [2] [µM] | IC50 [3] [µM] | also measured
1 | COc1c(-c2ccc(F)cc2)cc(S(=O)(=O)Nc2ccc(F)c(CC(=O)O)c2)c2ccccc12 | 95 | 4.71 |  | 
2 | COc1c(-c2cccc(Cl)c2F)cc(S(=O)(=O)Nc2ccc(F)c(CC(=O)O)c2)c2ccccc12 | 84 | 6.45 |  | 
3 | COc1c(-c2ccccc2O)cc(S(=O)(=O)Nc2ccc(F)c(CC(=O)O)c2)c2ccccc12 | 86 | 8.03 |  | 
4 | COc1c(-c2ccccc2C(F)(F)F)cc(S(=O)(=O)Nc2ccc(F)c(CC(=O)O)c2)c2ccccc12 | 56 |  | 7.72 | 
5 | O=C(O)c1cc(NS(=O)(=O)c2ccc(OCCC3CCCCC3)c3ccccc23)ccc1F |  |  |  | half-life at 0.1 µM [4]: 23.5 min
6 | COc1c(-c2cc(Cl)ccc2Cl)cc(S(=O)(=O)Nc2ccc(F)c(CC(=O)O)c2)c2ccccc12 | 52 |  |  | 
7 | COc1c(-c2ccccc2C(C)C)cc(S(=O)(=O)Nc2ccc(F)c(CC(=O)O)c2)c2ccccc12 | 50 |  | 2.9 | half-life at 0.1 µM [4]: 15.1 min; Activity (3T3-L1 [5]): Active; Activity (3T3-L1 [6]): Non-Toxic
8 | O=C(O)c1cc(NS(=O)(=O)c2ccc(-c3ccc(F)cc3F)c3ccccc23)ccc1F | 85 | 4.7 |  | Activity (3T3-L1 [6]): Non-Toxic
9 | CCc1ccccc1-c1cc(S(=O)(=O)Nc2ccc(F)c(CC(=O)O)c2)c2ccccc2c1OC | 63 | 14.3 | 3.2 | 
10 | Cc1cc(F)ccc1-c1ccc(S(=O)(=O)Nc2ccc(F)c(C(=O)O)c2)c2ccccc12 | 85 | 5 |  | half-life at 0.1 µM [4]: 88.4 min; Activity (3T3-L1 [5]): Active; Activity (3T3-L1 [6]): Non-Toxic
11 | COc1c(-c2ccccc2F)cc(S(=O)(=O)Nc2ccc(F)c(CC(=O)O)c2)c2ccccc12 | 87 | 5.25 |  | 
12 | O=C(O)c1cc(NS(=O)(=O)c2ccc(-c3ccccc3OC(F)(F)F)c3ccccc23)ccc1F | 74 | 12.5 | 8.2 | 
13 | Cc1c(Cl)cccc1OCc1[nH]c2nc(-c3ccccc3)nn2c(=O)c1C | 97 | 6.34 |  | IC50 [7]: 1.95 µM; Ratio IC50 (Homo sapiens [8]): 0.31; Ratio IC50 (Homo sapiens [9]): 0.08
14 | COc1c(-c2ccccc2C)cc(S(=O)(=O)Nc2ccc(F)c(CC(=O)O)c2)c2ccccc12 | 80 | 5.16 | 7.72 | 

— ChEMBL document CHEMBL4831507, “Development of FABP4/5 inhibitors with potential therapeutic effect on type 2 Diabetes Mellitus” (Eur J Med Chem, 2021)
